This note sets out measurements from publication PMC6287413 (Drug Design, Development and Therapy, 2018).

Each structure is given as a SMILES string. Where a SMILES comes first, the peptide text is derived from it.

The target in the experiment is T1, PTP1B (Homo sapiens, UniProt P18031).
T1 sequence (P18031 1-435): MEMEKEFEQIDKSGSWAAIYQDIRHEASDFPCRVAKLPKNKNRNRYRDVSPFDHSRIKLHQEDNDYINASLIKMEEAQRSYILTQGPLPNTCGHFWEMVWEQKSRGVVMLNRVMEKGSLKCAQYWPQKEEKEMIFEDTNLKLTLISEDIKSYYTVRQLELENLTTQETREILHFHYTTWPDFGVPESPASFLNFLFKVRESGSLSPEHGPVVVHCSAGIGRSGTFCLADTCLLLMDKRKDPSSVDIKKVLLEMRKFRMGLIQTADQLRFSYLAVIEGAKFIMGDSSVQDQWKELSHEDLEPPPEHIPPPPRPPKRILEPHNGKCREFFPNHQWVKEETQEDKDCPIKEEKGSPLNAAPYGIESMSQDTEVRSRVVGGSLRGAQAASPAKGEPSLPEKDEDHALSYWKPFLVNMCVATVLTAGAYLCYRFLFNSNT
The experiment in a line: Inhibitory activity analysis with recombinant PTP1B phosphatase. Format: biochemical. In a few lines:
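Recombinant phosphatase at 1.5 µg/mL […] final in 10 mM HEPES, pH 7.4. Each enzyme was left untreated (control) or treated with peptide solutions over a range of concentrations and incubation times, at 37°C. Para-nitrophenyl phosphate (2 mM) was the chromogenic substrate, read at 405 nm. Every experiment was run three or more times.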
The term IC50 denotes the concentration needed to halve the response being measured. For the compound `N[C@@H](CC(=O)O)C(=O)N[C@@H](Cc1ccccc1)C(=O)O` [Asp-Phe] (H-Asp-Phe-OH), the IC50 was 52.6 ± 3.7 µM.
As for `N[C@@H](Cc1ccccc1)C(=O)N[C@@H](CC(=O)O)C(=O)N[C@@H](Cc1ccccc1)C(=O)O` [Phe-Asp-Phe] (H-Phe-Asp-Phe-OH), the figure is 255 ± 29.4 µM; as for `N[C@@H](Cc1ccccc1)C(=O)N[C@@H](CC(=O)O)C(=O)O` [Phe-Asp] (H-Phe-Asp-OH), 52.1 ± 1.4 µM; as for `N[C@@H](Cc1ccccc1)C(=O)N[C@@H](Cc1ccccc1)C(=O)N[C@@H](CC(=O)O)C(=O)O` [Phe-Phe-Asp] (H-Phe-Phe-Asp-OH), 104 ± 15.9 µM.
